Experimental findings from ChEMBL document CHEMBL4393713, “Synthesis and biological evaluation of novel xanthine derivatives as potential apoptotic antitumor agents” (Eur J Med Chem, 2019) are described below.

As usually defined, the IC50 is the midpoint of a concentration-inhibition curve.

Series [1] deals with PANC-1. Briefly: Antiproliferative activity against human PANC1 cells assessed as inhibition of cell proliferation measured after 48 hrs by MTT assay. The series is classed as functional, cell-based. The following applies: PANC-1, 48 h. Summed up:
(§1)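 Cells tested by MTT: pancreatic Panc-1, breast MCF-7, colon HT-29 and A-549. Doxorubicin run alongside as the reference compound.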
On the technique in general: Formazan colour is commonly taken as a measure of viable cells.

In series [2] the test system is MCF7. Briefly: Antiproliferative activity against human MCF7 cells assessed as inhibition of cell proliferation measured after 48 hrs by MTT assay. The following applies: MCF7, 48 h. In kind it is functional, cell-based. Summed up:
as §1

Series [3] can be described thus: Cytotoxicity against human MCF10A cells assessed as cell viability at 50 uM measured after 4 days by MTT assay relative to control. The series is classed as cell-based, MCF-10A. The following applies: read-out: Activity.
The test system of series [4] is A549. As to the kind of experiment: Antiproliferative activity against human A549 cells assessed as inhibition of cell proliferation measured after 48 hrs by MTT assay. The series is classed as functional, cell-based. The conditions noted are these: A549, 48 h. In short, it runs like this:
as §1

The subject of series [5] is HT-29. As to the kind of experiment: Antiproliferative activity against human HT-29 cells assessed as inhibition of cell proliferation measured after 48 hrs by MTT assay. The series is classed as functional, cell-based. The conditions noted are these: HT-29, 48 h. Summed up:
as §1

In series [6] the target is Epidermal growth factor receptor (Homo sapiens, UniProt P00533). As to the kind of experiment: Inhibition of human EGFR measured after 3 hrs by ELISA. A general note: In an ELISA, binding on a coated surface is turned into a signal by an enzyme label.
Series [7] concerns PANC-1. As to the kind of experiment: Induction of apoptosis in human PANC1 cells assessed as increase in caspase 3 level measured after 24 to 48 hrs relative to control. The series is classed as functional. Summed up:
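Active caspase-3 protein in treated Panc-1 cells quantified as pg/mL. Reported as fold increase over untreated control cells, with doxorubicin as the reference drug.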

Series [8] has as its system PANC-1. Briefly: Induction of apoptosis in human PANC1 cells assessed as increase in caspase 8 level measured after 24 to 48 hrs relative to control. The series is classed as functional. In short, it runs like this: (§2)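 Caspase-8, caspase-9 and cytochrome c levels in treated Panc-1 cells expressed as fold change relative to untreated control cells.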
For series [9], the system named is PANC-1. Briefly: Induction of apoptosis in human PANC1 cells assessed as increase in cytochrome C level using TMB substrate measured after 24 hrs relative to control. In kind it is functional. Summed up: as §2
The test system of series [10] is PANC-1. As to the kind of experiment: Induction of apoptosis in human PANC1 cells assessed as increase in BAX level by Sybr-green dye based RT-PCR analysis relative to control. The series is classed as functional.
Series [11] has as its system PANC-1. As to the kind of experiment: Induction of apoptosis in human PANC1 cells assessed as increase in caspase 9 level measured after 24 to 48 hrs relative to control. The series is classed as functional. Summed up:
as §2

For series [12], the system named is PANC-1. As to the kind of experiment: Induction of apoptosis in human PANC1 cells assessed as downregulation of Bcl-2 expression level by Sybr-green dye based RT-PCR analysis relative to control. In kind it is functional.
Series [13] relates to PANC-1. As to the kind of experiment: Induction of apoptosis in human PANC1 cells assessed as proportion of early apoptotic cells measured after 24 hrs by annexin v propidium iodide staining based flow cytometric analysis. In kind it is functional. (In general: In flow cytometry, cells or beads pass a laser one at a time.)
The test system of series [14] is PANC-1. Briefly: Cell cycle arrest in human PANC1 cells assessed as accumulation at pre G1 phase measured after 24 hrs by annexin v propidium iodide staining based flow cytometric analysis (reference value: 1.79%). The series is classed as functional.
The subject of series [15] is PANC-1. As to the kind of experiment: Cell cycle arrest in human PANC1 cells assessed as accumulation at G0/G1 phase measured after 24 hrs by annexin v propidium iodide staining based flow cytometric analysis (reference value: 53.64%). The series is classed as functional.
For series [16], the system named is PANC-1. As to the kind of experiment: Induction of apoptosis in human PANC1 cells assessed as proportion of necrotic cells measured after 24 hrs by annexin v propidium iodide staining based flow cytometric analysis. The series is classed as functional.
The subject of series [17] is PANC-1. As to the kind of experiment: Induction of apoptosis in human PANC1 cells assessed as proportion of late apoptotic cells measured after 24 hrs by annexin v propidium iodide staining based flow cytometric analysis. In kind it is functional.
For series [18], the system named is PANC-1. Briefly: Cell cycle arrest in human PANC1 cells assessed as accumulation at G2/M phase measured after 24 hrs by annexin v propidium iodide staining based flow cytometric analysis (reference value: 9.95 %). The series is classed as functional.

Epidermal growth factor receptor, sequence (P00533 whole entry): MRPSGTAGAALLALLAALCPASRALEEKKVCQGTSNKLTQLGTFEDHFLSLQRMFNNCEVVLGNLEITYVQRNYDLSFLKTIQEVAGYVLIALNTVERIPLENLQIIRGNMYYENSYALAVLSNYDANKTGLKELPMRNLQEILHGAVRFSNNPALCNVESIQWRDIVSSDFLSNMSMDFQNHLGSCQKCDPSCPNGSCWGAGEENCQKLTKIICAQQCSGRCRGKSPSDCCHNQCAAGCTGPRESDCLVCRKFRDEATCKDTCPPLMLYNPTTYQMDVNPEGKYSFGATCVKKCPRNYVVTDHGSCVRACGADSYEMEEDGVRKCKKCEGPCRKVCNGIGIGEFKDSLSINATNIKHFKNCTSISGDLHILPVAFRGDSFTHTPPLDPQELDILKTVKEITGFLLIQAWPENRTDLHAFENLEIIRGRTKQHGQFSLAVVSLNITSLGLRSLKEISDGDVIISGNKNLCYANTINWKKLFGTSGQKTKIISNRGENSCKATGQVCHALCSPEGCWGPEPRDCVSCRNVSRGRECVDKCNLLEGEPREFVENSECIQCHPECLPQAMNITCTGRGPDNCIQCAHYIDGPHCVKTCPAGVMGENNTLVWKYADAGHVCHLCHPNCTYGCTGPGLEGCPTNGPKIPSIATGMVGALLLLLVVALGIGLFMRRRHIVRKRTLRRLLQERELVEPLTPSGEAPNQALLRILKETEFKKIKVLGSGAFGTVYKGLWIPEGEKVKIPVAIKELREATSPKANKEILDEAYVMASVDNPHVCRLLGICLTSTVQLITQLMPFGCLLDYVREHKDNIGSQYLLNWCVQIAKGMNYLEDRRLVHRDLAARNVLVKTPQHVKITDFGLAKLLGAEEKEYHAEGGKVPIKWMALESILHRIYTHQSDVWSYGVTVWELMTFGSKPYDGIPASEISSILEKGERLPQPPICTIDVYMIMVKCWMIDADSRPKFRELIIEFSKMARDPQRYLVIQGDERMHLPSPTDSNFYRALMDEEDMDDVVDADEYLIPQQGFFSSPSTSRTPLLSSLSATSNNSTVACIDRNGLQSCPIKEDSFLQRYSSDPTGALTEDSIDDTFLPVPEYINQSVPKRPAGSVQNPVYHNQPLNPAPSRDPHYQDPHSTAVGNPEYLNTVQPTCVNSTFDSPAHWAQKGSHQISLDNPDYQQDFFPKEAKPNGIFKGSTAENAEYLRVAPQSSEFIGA

Consider `C/C(=N/O)c1ccc(NC(=O)CSc2nc3[nH]c(=O)n(C)c(=O)c3[nH]2)cc1`, for which the IC50 was 7.7 µM in [1], 9.1 µM in [2], 7.3 µM in series [4] and 6.2 µM in series [5]. For the same compound, the viability at 96 h, 50 µM in [3] was over 90%.
In the same order, the values of `Cn1c(=O)[nH]c2nc(SCC(=O)c3ccc(Br)cc3)[nH]c2c1=O` are 9.7 µM, 11.2 µM, 11.9 µM, 11.5 µM and over 90%.
Taken in the same sequence, the figures for `Cn1c(=O)[nH]c2nc(SCC(=O)c3ccc(Cl)cc3)[nH]c2c1=O` were 6.1 µM, 6.3 µM, 8.1 µM, 7.2 µM and over 90%.
Taken in the same sequence, the figures for `Cn1c(=O)c2[nH]c(SCC(=O)c3ccc(Cl)cc3)nc2n(C)c1=O` were 7.2 µM, 8.4 µM, 8.4 µM, 9.9 µM and over 90%.
Regarding `Cn1c(=O)[nH]c2nc(SC/C(=N/O)c3ccc(Br)cc3)[nH]c2c1=O`, the IC50 was determined as 2.88 µM in series [6]; 2.1 µM in series [1]; 1.7 µM in series [2]; 2.1 µM in series [4]; 2 µM in series [5]. In series [3], the viability at 96 h, 50 µM is over 90%. The “fold change (FC)” value in series [7] is 4.99.
For the compound `Cn1c(=O)[nH]c2nc(SC/C(=N/O)c3ccccc3)[nH]c2c1=O`, the IC50 was 3.6 µM in series [1], 4.3 µM in series [2], 5.6 µM in series [4] and 2.1 µM in [5]. Further, the viability at 96 h, 50 µM in [3] is over 90%.
With `Cn1c(=O)c2[nH]c(SC/C(=N/O)c3ccccc3)nc2n(C)c1=O`, the IC50 in [1] stood at 5.5 µM; in series [2], 5.9 µM; in [4] it was 6.1 µM; in series [5] it was 6.7 µM. Besides, the viability at 96 h, 50 µM in [3] was over 90%.
Consider `COc1ccc(/C(CSc2nc3[nH]c(=O)n(C)c(=O)c3[nH]2)=N\O)cc1`, for which the IC50 in [6] is 0.71 µM; in series [1], 1.91 µM; in series [2], 1.8 µM; in series [4], 1.5 µM; in series [5], 1.7 µM. For the same compound, the “fold change (FC)” value is listed as 2.58 in [8]; 11.43 in series [9]; 8.9 in [10]; 7.65 in [7]; 14.49 in [11]; 0.3378 in [12]. Moreover, the viability at 96 h, 50 µM in series [3] is over 90%.
On to `Cn1c(=O)c2[nH]c(SC/C(=N/O)c3ccc(Br)cc3)nc2n(C)c1=O`, for which the IC50 in series [6] came to 0.45 µM; in series [1], 1.7 µM; in [2], 1.3 µM; in series [4] it was 1.8 µM; in [5], 1.7 µM. Further, the viability at 96 h, 50 µM in series [3] is over 90%. The “fold change (FC)” value in [7] is 5.91.
Regarding `COc1ccc(C(=O)CSc2nc3[nH]c(=O)n(C)c(=O)c3[nH]2)cc1`, the half-inhibitory concentration (IC50) came to 5.5 µM in [1], 5.9 µM in series [2], 6.1 µM in series [4] and 6.7 µM in [5]. The viability at 96 h, 50 µM in series [3] was over 90%.
On to `Cn1c(=O)c2[nH]c(SC/C(=N/O)c3ccc(Cl)cc3)nc2n(C)c1=O`, for which the 50% inhibitory concentration (IC50) in series [6] worked out at 0.4 µM; in [1] it was 1.3 µM; in series [2], 1 µM; in [4], 1.5 µM; in series [5], 1.2 µM. Besides, the viability at 96 h, 50 µM in [3] was over 90%. For the same compound, the “fold change (FC)” value in series [7] was 4.11.
For the compound `CC(=O)c1ccc(NC(=O)CSc2nc3c([nH]2)c(=O)n(C)c(=O)n3C)cc1`, the IC50 in [1] is 5.1 µM; in [2] it was 6.1 µM; in series [4], 6.9 µM; in series [5], 6.4 µM. Also, in [3], the viability at 96 h, 50 µM was over 90%.
In the same order, the values of `Cn1c(=O)c2[nH]c(SCC(=O)c3ccccc3)nc2n(C)c1=O` are 4.9 µM, 5.1 µM, 6.7 µM, 5.9 µM and over 90%.
Taken in the same sequence, the figures for `Cn1c(=O)[nH]c2nc(SCC(=O)c3ccccc3)[nH]c2c1=O` were 9.4 µM, 11.6 µM, 11.9 µM, 11.1 µM and over 90%.
In the same order, the values of `Cn1c(=O)c2[nH]c(SCC(=O)c3ccc(Br)cc3)nc2n(C)c1=O` are 7.4 µM, 7.6 µM, 7.9 µM, 6.5 µM and over 90%.
For `CC(=O)c1ccc(NC(=O)CSc2nc3[nH]c(=O)n(C)c(=O)c3[nH]2)cc1`, the IC50 in series [1] is 5.9 µM; in series [2] it was 6.1 µM; in series [4], 7.7 µM; in [5] it was 6.9 µM. Further, the viability at 96 h, 50 µM in series [3] is over 90%.
Turning to `COc1ccc(C(=O)CSc2nc3c([nH]2)c(=O)n(C)c(=O)n3C)cc1`, the IC50 was found to be 6.4 µM in [1], 7.6 µM in series [2], 7.9 µM in series [4] and 8.1 µM in series [5]. Besides, in [3], the viability at 96 h, 50 µM was over 90%.
Turning to `Cn1c(=O)[nH]c2nc(SC/C(=N/O)c3ccc(Cl)cc3)[nH]c2c1=O`, the Activity in series [13] is 6.11%; in [14], 17.34%; in [15] it was 35.08%; in series [16], 2.37%; in [17] it was 8.86%; in [18], 34.36%. The IC50 in series [6] came to 0.82 µM; in [1] it was 1.7 µM; in [2] it was 1.4 µM; in series [4] it was 1.89 µM; in series [5] it was 1.8 µM. Besides, the “fold change (FC)” value was 3.47 in series [8]; 10.2 in series [9]; 12.7 in series [10]; 8.06 in series [7]; 15.68 in [11]; 0.239 in series [12]. Moreover, the viability at 96 h, 50 µM in series [3] is over 90%.
Consider `COc1ccc(/C(CSc2nc3c([nH]2)c(=O)n(C)c(=O)n3C)=N\O)cc1`, for which the IC50 in series [1] turned out to be 0.91 µM; in series [2] it was 0.8 µM; in series [4] it was 1.5 µM; in [5], 1.7 µM. In addition, in [3], the viability at 96 h, 50 µM was over 90%.
In the same order, the values of `C/C(=N/O)c1ccc(NC(=O)CSc2nc3c([nH]2)c(=O)n(C)c(=O)n3C)cc1` are 4.6 µM, 5.3 µM, 6.6 µM, 3.1 µM and over 90%.
Take `COc1cccc2c1C(=O)c1c(O)c3c(c(O)c1C2=O)C[C@@](O)(C(=O)CO)C[C@@H]3O[C@H]1C[C@H](N)[C@H](O)[C@H](C)O1` [DOXORUBICIN]: in series [14], the Activity was 22.17%. Further, the figures for the concentration for half-maximal inhibition (IC50) in series [1], in [4] and in series [5] were 1.41 µM, 1.21 µM and 1.01 µM, respectively.
